Experimental data reported in ChEMBL document CHEMBL1148254, “Lead discovery of quinoxalinediones as an inhibitor of dipeptidyl peptidase-IV (DPP-IV) by high-throughput screening” (Bioorg Med Chem Lett, 2004).

Biological target: Dipeptidyl peptidase 4 (Rattus norvegicus) (UniProt P14740)
Experiment: Inhibitory activity against Dipeptidylpeptidase IV in rat
Design: concentration or dose not given beside the values
Details: concentration not given here
How it was run: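 Rat plasma was the enzyme source, incubated with Ala-Pro-AFC substrate (40) at room temperature, pH 7.8, for 1 h with or without test compound (20). Compounds were dissolved in DMSO, giving 5% DMSO in the assay mixture. Released AFC was read by fluorescence at 360 nm excitation and 485 nm emission, and a reference inhibitor was included.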

Sequence of Dipeptidyl peptidase 4 (Rattus norvegicus) (P14740 whole entry, looked up): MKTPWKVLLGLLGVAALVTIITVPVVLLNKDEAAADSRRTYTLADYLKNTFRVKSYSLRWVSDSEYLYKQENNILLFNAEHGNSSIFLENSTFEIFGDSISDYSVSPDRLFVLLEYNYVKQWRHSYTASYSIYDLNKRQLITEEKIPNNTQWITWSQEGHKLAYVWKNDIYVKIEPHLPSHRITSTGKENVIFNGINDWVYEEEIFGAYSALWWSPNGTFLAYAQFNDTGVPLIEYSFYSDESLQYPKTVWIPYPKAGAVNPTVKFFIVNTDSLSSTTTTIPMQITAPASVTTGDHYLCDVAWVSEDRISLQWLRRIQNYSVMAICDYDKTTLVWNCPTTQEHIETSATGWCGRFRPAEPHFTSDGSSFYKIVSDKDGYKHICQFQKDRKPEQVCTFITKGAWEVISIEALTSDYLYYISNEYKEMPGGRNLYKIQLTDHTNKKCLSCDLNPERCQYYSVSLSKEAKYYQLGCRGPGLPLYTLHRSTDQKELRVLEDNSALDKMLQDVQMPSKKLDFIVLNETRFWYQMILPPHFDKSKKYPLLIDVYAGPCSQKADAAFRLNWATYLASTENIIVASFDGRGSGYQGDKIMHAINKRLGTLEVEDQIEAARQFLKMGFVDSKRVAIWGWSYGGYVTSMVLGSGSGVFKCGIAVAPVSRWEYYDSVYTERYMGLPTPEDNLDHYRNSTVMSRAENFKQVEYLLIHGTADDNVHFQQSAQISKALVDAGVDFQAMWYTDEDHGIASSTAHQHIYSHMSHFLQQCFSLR

Row | inhibition [%] | SMILES
1 | 66.8 | O=C(Nn1c(=O)c(=O)[nH]c2cc([N+](=O)[O-])ccc21)NS(=O)(=O)c1ccc(Cl)cc1
2 | 3.6 | O=C(Nc1ccccc1)Nn1c(=O)c(=O)[nH]c2cc([N+](=O)[O-])ccc21
3 | 57.2 | O=C(Nn1c(=O)c(=O)[nH]c2cc([N+](=O)[O-])ccc21)NS(=O)(=O)c1ccccc1
4 | 20.5 | O=C(NC(=S)Nn1c(=O)c(=O)[nH]c2cc(Cl)c(Cl)cc21)c1ccccc1
5 | 72.2 | O=C(NC(=O)c1ccccc1)Nn1c(=O)c(=O)[nH]c2cc([N+](=O)[O-])ccc21
6 | 40.1 | CC/N=C(\S)Nn1c(=O)c(=O)[nH]c2ccccc21
7 | 1 | Cc1ccc(NC(=O)Nn2c(=O)c(=O)[nH]c3cc([N+](=O)[O-])ccc32)cc1
8 | 48 | Cc1ccc(S(=O)(=O)NC(=O)Nn2c(=O)c(=O)[nH]c3cc([N+](=O)[O-])ccc32)cc1
9 | 17.3 | O=C(Nn1c(=O)c(=O)[nH]c2cc(Cl)ccc21)NS(=O)(=O)c1ccccc1

The remaining lines, values behind:

Row | SMILES | inhibition [%]
10 | Cc1ccccc1S(=O)(=O)NC(=O)Nn1c(=O)c(=O)[nH]c2cc([N+](=O)[O-])ccc21 | 79.1
11 | Cc1ccc(S(=O)(=O)NC(=O)Nn2c(=O)c(=O)[nH]c3ccccc32)cc1 | 12.3
12 | Cc1ccc(S(=O)(=O)NC(=O)Nn2c(=O)c(=O)[nH]c3cc(Cl)ccc32)cc1 | 20.5
13 | O=c1[nH]c2ccccc2n(NC(=S)Nc2ccccc2)c1=O | 26.5
14 | O=C(Nn1c(=O)c(=O)[nH]c2ccccc21)NS(=O)(=O)c1ccccc1 | 14.1
15 | O=C(Nc1ccc(F)cc1F)Nn1c(=O)c(=O)[nH]c2cc([N+](=O)[O-])ccc21 | 5.1
16 | Cc1ccccc1S(=O)(=O)NC(=O)Nn1c(=O)c(=O)[nH]c2cc(Cl)ccc21 | 26.4
17 | Cc1ccccc1S(=O)(=O)NC(=O)Nn1c(=O)c(=O)[nH]c2cc(Cl)c(Cl)cc21 | 10.4
18 | O=c1[nH]c2ccccc2n(NC(=S)Nc2cccc(Cl)c2)c1=O | 32.1
19 | O=c1[nH]c2ccccc2n(NC(=S)NCc2ccccc2)c1=O | 41.5
20 | O=c1[nH]c2cc(Cl)c(Cl)cc2n(NC(=S)Nc2ccccc2)c1=O | 50
21 | O=C(Nc1cccc(Cl)c1)Nn1c(=O)c(=O)[nH]c2cc([N+](=O)[O-])ccc21 | 6.6
22 | O=C(NC(=O)c1ccccc1)Nn1c(=O)c(=O)[nH]c2cc(Cl)ccc21 | 14.8
23 | O=C(NC(=O)c1ccccc1)Nn1c(=O)c(=O)[nH]c2ccccc21 | 13
24 | Cc1ccc(S(=O)(=O)NC(=O)Nn2c(=O)c(=O)[nH]c3cc(Cl)c(Cl)cc32)cc1 | 21
25 | O=C(Nn1c(=O)c(=O)[nH]c2cc(Cl)c(Cl)cc21)NS(=O)(=O)c1ccccc1 | 23.7
26 | Cc1ccccc1S(=O)(=O)NC(=O)Nn1c(=O)c(=O)[nH]c2ccccc21 | 12.3
